Compound activity as filed in PubChem BioAssay.
ARNT-TACC3 inh = disruptors of ARNT/TACC3 protein interaction, primary screen, biochemical, AlphaScreen, single concentration | AlphaScreen His-ARNT PAS-B/GST-TACC3 binding, luminescence; TACC3 fragment carries E629A point mutation | inhibition, % at 9.99 µM | actives 0.66% (n = 390,000);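 active = mean inhibition of replicates at least 50% and at least half of replicates each reaching 50%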;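 also: 0% = complete ARNT plus TACC3 wells and 100% = ARNT alone without TACC3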
CAL PDZ FP-1 = CAL PDZ peptide-binding inhibitors, primary screen, biochemical, fluorescence polarization, Cer-tagged CAL PDZ, HTS; AID 504414, 2011; inhibition, % at 20 µM; purified CAL PDZ, TMR-peptide fluorescence polarization, 1 h; actives 0.02% (n = 330,000); Golgi-associated PDZ and coiled-coil motif-containing protein (Homo sapiens), Q9HD26;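 active = highest replicate inhibition of at least 40%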;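 also: plate controls were DMSO neutral control wells for no effect and unlabeled competitor peptide control wells for full effect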
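System: tagged CAL PDZ domain. Schedule: 1 h room-temperature incubation prior to read. Signal: fluorescence polarization (mP). Measure: percent inhibition from loss of millipolarization.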
miR122 inh = miR-122 Renilla sensor signal increase in Huh7, primary screen, miR-122 inhibitor project, cell-based, single point, plate reader; activation (reporter increase), % at 12.5 µM; AID 602342, 2012; Huh7 miR-122 Renilla luciferase sensor, 48 h; neutral wells = 0, positive control = 100; actives 0.3% (n = 340,000);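 active = mean replicate activation score at least 90 and every replicate individually at or above 90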;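 also: higher luciferase means less miR-122 activity so hits act as miR-122 inhibitors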
CFTR F508del cor = F508del CFTR correction, initial screen, CFBE line, single point | CFBE cells, YFP halide quenching; stimulated with forskolin plus potentiator P3; % fluorescence drop versus neutral controls | activity (quench increase), % at 7.58 µM | actives 0.36% (n = 350,000);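 active = mean added fluorescence quench of at least 8% versus neutral control, with both replicates also reaching 8%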;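 also: cells transiently co-express mutant CFTR-F508del with the halide-sensitive YFP; corrector assay measuring rescue of mutant channel to the surface after 24 h compound exposure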
PGC1a acetyl inh = inhibitors of PGC1a acetylation signal, primary screen, cell-based, U2OS, AlphaScreen, inhibitor mode; AlphaScreen anti-acetyl-lysine; with virally co-expressed GCN5 acetyltransferase; AID 651687, 2012; actives 0.17% (n = 350,000); inhibition, % at 15.6 µM;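 active = every replicate shows inhibition of at least 40%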;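 also: 0% = neutral control wells and 100% = positive control wells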
CAL PDZ FP-2 = untagged CAL PDZ binding inhibitors, primary screen, biochemical, fluorescence polarization, HTS | inhibition, % at 24.9 µM | purified CAL PDZ, TMR-peptide fluorescence polarization, 1 h | actives 0.92% (n = 300,000) | AID 602252, 2012 | Golgi-associated PDZ and coiled-coil motif-containing protein (Homo sapiens), Q9HD26;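 active = mean inhibition of at least 30% with at least half of replicates also reaching 30%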;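 also: 0% = DMSO neutral control and 100% = excess unlabeled competitor peptide PRC23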
* hit, by the source's call; . = no result shown; [ ] = remark or other dose. Compounds with a hit are over-represented: about 1.7% of the library has one in this group of screens.

SMILES	ARNT-TACC3 inh	CAL PDZ FP-1	miR122 inh	CFTR F508del cor	PGC1a acetyl inh	CAL PDZ FP-2
CCn1cc(CNc2nc3nonc3nc2N2CCCCC2)cn1	6.4	-0.6	-4.2	-0.5	.	72.0*
C[C@H]1CN([C@@H](C)CO)C(=O)Cc2cc(NS(=O)(=O)c3ccc(F)cc3)ccc2O[C@H]1CN(C)C(=O)Nc1ccc(F)cc1	-11.1	.	0.5[16.7 µM]	-2.1	-6.7	.
OC(c1ccc(Cl)c(Cl)c1)c1ncc(-c2ccccc2F)[nH]1 (stereo unspecified)	.	.	103.7*	2.7	4.8	.
Oc1ccc(C=NNc2ccccn2)c(O)c1	60.3*	0.0	.	2.3	.	-2.3
CN1C(=O)c2cc(NC(=O)C3CCCC3)ccc2OC[C@H]2O[C@@H](CC(=O)O)CC[C@H]21	.	.	-25.0[16.7 µM]	-3.9	5.4	.
Cc1ccc(N/N=C(\C#N)C(=N)N2CCOCC2)cc1	1.3	-2.2	.	1.8	.	-1.9
Cc1cccc(/C=N/NC(=O)c2ccncc2)n1	62.6*	-1.8	.	2.5	.	-0.7
COc1ccc(-c2cnc3c(NC=O)cc(-c4ccc(F)cc4)cn23)cc1OC	.	.	16.2	1.2	-14.4	.
Cc1noc(C)c1S(=O)(=O)N(C)C[C@@H]1Oc2ccc(NS(C)(=O)=O)cc2C(=O)N([C@H](C)CO)C[C@@H]1C	.	.	6.4[16.7 µM]	0.8	-11.0	.
COc1ccc(COCC23N=C4SCc5ccccc5CN4[C@H](c4ccccc4O2)[C@H]3COC(=O)c2ccccc2)cc1	-5.5	.	.	1.8	-20.4	.
Cc1ccc(COC(=O)c2nn(-c3ccccc3)nc2N)cc1	-3.9	-5.0	1.0	-0.2	4.5	-1.8
COc1ccccc1-c1cnc2c(c1)C(=O)N([C@H](C)CO)C[C@@H](C)[C@H](CN(C)C(=O)c1cccnc1)O2	.	.	0.1[16.7 µM]	-2.0	-10.5	.
COc1cccc(S(=O)(=O)Nc2ccc(C(O)(C(F)(F)F)C(F)(F)F)cc2)c1	.	.	129.0*	-1.0	2.0	.
O=C(NC(c1ccccc1)c1ccccc1)c1ccccc1	-6.0	-1.5	1.2	-1.4	-20.9	-5.4
COc1ccc(NC(=O)c2cc3c(-c4ccc(OC)c(OC)c4)nn(C)c3s2)cc1OC	6.3	9.9	-1.6	.	2.8	55.8*
COc1ccc(C)cc1NC(=O)CNC(c1ccccc1)c1ccc(C)cc1 (stereo unspecified)	-6.8	-0.7	1.5	13.4*	.	-0.9
COc1ccc(S(=O)(=O)N(C)C[C@@H]2Oc3c(NS(=O)(=O)c4ccc(F)cc4)cccc3C(=O)N([C@H](C)CO)C[C@@H]2C)cc1	.	.	-1.2[16.7 µM]	1.4	3.5	.
Cc1cc(C(=O)CCC(=O)NC(C)c2ccc(S(N)(=O)=O)cc2)c(C)s1 (stereo unspecified)	.	-1.8	1.7	8.8*	1.6	-0.6
CC(C)NC(=O)Nc1ccc2c(c1)C(=O)N([C@@H](C)CO)C[C@@H](C)[C@@H](CN(C)C(=O)C1CCCCC1)OCCCC[C@H](C)O2	11.6	.	0.5[16.7 µM]	-0.8	37.7	.
CCCNC(=O)Nc1ccc2c(c1)C(=O)N(C)C[C@H](OC)[C@H](C)CN(CC1CCCC1)[C@@H](C)CO2	.	.	-2.2[16.7 µM]	0.4	43.9*	.
Cc1cc(C)c(S(=O)(=O)NCc2ccc3c(c2)OCO3)c(C)c1	-0.8	.	51.0	-0.8	-5.1	69.3*
O=C(CSc1nc2nn(-c3ccccc3)c(=O)c-2c2n1CCCCC2)Nc1ccc(OC(F)F)cc1	-2.8	4.7	4.0	8.1*	1.0	126.6*
c1ccc(CNc2nnnn2-c2ccccc2)cc1	-4.3	-1.7	127.6*	.	-9.2	3.8
CCN(CC)C(=O)c1sc2nc(-c3ccccn3)[nH]c(=O)c2c1C	60.8*	-0.5	1.1	-2.5	3.9	4.2
